In PubChem BioAssay AID588321 (Southern Research Specialized Biocontainment Screening …, 2011):
Calls of active or inactive are those of the source.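 Rule for the calls: active = phage lysis blocked by at least 50% at any tested concentration; inactive = the rest.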

What was measured:
[1] = protection of UTI89 from K1F phage lysis – E. coli UTI89, set 5, capsule biogenesis inhibitor project, confirmation (AID 588321); details: E. coli UTI89 K1F phage lysis inhibition, OD600; for inhibition of phage lysis: at 100 µM (top of the series); for CC50: measured here: cytotoxicity
Summary of the method: (§1)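 Test system: Uropathogenic E. coli UTI89 (K1 capsule) and kpsM mutant cultures; reagent: K1F phage infection; times: 1.25 h pre-incubation, 3 h after phage, 37 °C; signal: absorbance at 600 nm (OD600); read-out basis: lysis from OD600 3 h after phage; benchmarks: kpsM mutant resisting phage lysis; repeats: quadruplicate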

[2] = system: E. coli UTI89 K1F phage lysis inhibition, OD600; assay: as above
Summary of the method: as §1

IC50 [2] [µM]	Structure (SMILES)	inhibition of phage lysis [1]	CC50 [1] [µM]
–	O=C(O)c1sc(-c2ccccc2)cc1NC(=O)C1CCCC1	15.2% (inactive)	–
–	O=C(Nc1cc(-c2ccccc2)sc1C(=O)O)c1ccc(Cl)s1	10.1% (inactive)	71.5
–	COC(=O)c1sc(-c2ccccc2)cc1NC(=O)c1c(F)cccc1F	29.8% (inactive)	10.4
1.03	O=C(Nc1ccncc1)c1ccc2ncsc2c1	–	–
83.5	O=C(Nc1cc(-c2ccccc2)sc1C(=O)O)c1cccc(Cl)c1	–	52.6
–	O=C(Nc1cc(-c2ccccc2)sc1C(=O)O)c1cc(Cl)c2c(c1)OCCO2	6% (inactive)	–
58.4	O=C(Nc1cc(-c2ccccc2)sc1C(=O)O)c1ccc(Br)o1	–	104
–	Cc1c(C(=O)Nc2cc(-c3ccccc3)sc2C(=O)O)oc2ccccc12	5.2% (inactive)	48.7
–	CCOc1ccc(-c2cc(NC(=O)c3c(F)cccc3F)c(C(=O)OC)s2)cc1	14.9% (inactive)	> 300
–	O=C(Nc1cc(-c2ccccc2)sc1C(=O)O)c1cc2ccccc2o1	10.4% (inactive)	–
–	Cc1ccc(C(=O)Nc2cc(-c3ccccc3)sc2C(=O)O)s1	–	63.6
56	CCOc1ccc(-c2cc(NC(=O)c3ccc(OC)c(OC)c3)c(C(=O)O)s2)cc1	–	82.8
–	O=C(Nc1cc(-c2ccccc2)sc1C(=O)O)c1cccc(F)c1	18.7% (inactive)	76.9
45.6	CCOc1ccc(-c2cc(NC(=O)c3cccc(Cl)c3)c(C(=O)O)s2)cc1	–	83.9
82.7	O=C(Nc1cc(-c2ccccc2)sc1C(=O)O)c1cccs1	–	89.3
–	Cc1onc(-c2ccccc2)c1C(=O)Nc1cc(-c2ccccc2)sc1C(=O)O	3.71% (inactive)	52.6
42.7	O=C(Nc1cc(-c2ccccc2)sc1C(=O)O)c1ccc2c(c1)OCCO2	–	82.1
–	O=C(O)c1sc(-c2ccccc2)cc1NC(=O)C1CCCCC1	16.1% (inactive)	–
